Experiments:
[1] = folding enthalpy; higher = less favourable; fluorescence melt of hairpins on a sequencing array, two-state fit; conditions: sodium 0.088 M
How it was run: (§1)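 Library hairpins on a sequenced MiSeq flow cell carried annealed Cy3 and quencher oligos, and their Cy3 fluorescence was imaged in 50 mM Na-HEPES pH 8.0 with 25 mM NaCl, in 2.5 °C steps up to 60 °C. Signals were normalised to Cy3 before quenching and to control constructs. Melting temperature and folding enthalpy were obtained from bootstrapped two-state fits, combined by inverse-variance weighting across four replicates, and the fitted temperatures were then raised by 9.35 °C to match UV melts.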

[2] = melting temperature; fluorescence melt of hairpins on a sequencing array, two-state fit, raised by 9.35 °C to match UV melts; conditions: sodium 0.088 M
How it was run: as §1

Row | Sequence | folding enthalpy [1] [kcal/mol] | Tm [2] [°C]
1 | GATCTGACGACAGATC ((((((....)))))) | -35 | 48.5
2 | GATCTGAGAACAGATC ((((((....)))))) | -27.5 | 45.1
3 | GATCTGAGCCCAGATC ((((((....)))))) | -29.7 | 47.3
4 | GATCTGAGGTCAGATC ((((((....)))))) | -40.6 | 49.4
5 | GATCTGAGTTCAGATC ((((((....)))))) | -43.7 | 49.9
6 | GATCTGATGACAGATC ((((((....)))))) | -34.8 | 48.8
7 | GATCTGATGGCAGATC ((((((....)))))) | -36.5 | 47.7
8 | GATCTGCAATCAGATC ((((((....)))))) | -36.7 | 47.2
9 | GATCTGCACCCAGATC ((((((....)))))) | -33.4 | 47.8
10 | GATCTGCACTCAGATC ((((((....)))))) | -34.1 | 48.9
11 | GATCTGCAGCCAGATC ((((((....)))))) | -32.6 | 48.9
12 | GATCTGCCAGCAGATC ((((((....)))))) | -38.6 | 57.7
13 | GATCTGCCGCCAGATC ((((((....)))))) | -31.9 | 51.4
14 | GATCTGCCGTCAGATC ((((((....)))))) | -37.8 | 50.2
15 | GATCTGCGAAAGCACATC (((.(((....))).))) | -13.5 | 30.4
16 | GATCTGCGACAGATC ((((((...)))))) | -26.2 | 47.3
17 | GATCTGCGGACAGATC ((((((....)))))) | -28.2 | 50.4
18 | GATCTGCGTACAGATC ((((((....)))))) | -36.4 | 53.9
19 | GATCTGCGTGCAGATC ((((((....)))))) | -34.5 | 66.7
20 | GATCTGCTCCAGATC ((((((...)))))) | -31.1 | 50.4
21 | GATCTGGATCAGATC ((((((...)))))) | -29.6 | 47.9
22 | GATCTGGATCCAGATC ((((((....)))))) | -55.9 | 54.1
23 | GATCTGGGGGCAGATC ((((((....)))))) | -41 | 51
24 | GATCTGGGTCAGATC ((((((...)))))) | -35.9 | 48.6

Row | Sequence | folding enthalpy [1] [kcal/mol] | Tm [2] [°C]
25 | GATCTGGGTGCAGATC ((((((....)))))) | -47.2 | 52.5
26 | GATCTGGTACAGATC ((((((...)))))) | -41.3 | 60.8
27 | GATCTGGTACCAGATC ((((((....)))))) | -37.8 | 56
28 | GATCTGGTCTCAGATC ((((((....)))))) | -43 | 53
29 | GATCTGGTGACAGATC ((((((....)))))) | -40.8 | 56.4
30 | GATCTGGTTGCAGATC ((((((....)))))) | -42.9 | 51.1
31 | GATCTGTAGCCAGATC ((((((....)))))) | -34.1 | 48.6
32 | GATCTGTATCAGATC ((((((...)))))) | -34.4 | 48.2
33 | GATCTGTATGCAGATC ((((((....)))))) | -38.8 | 54.9
34 | GATCTGTCCACAGATC ((((((....)))))) | -40.8 | 55.6
35 | GATCTGTCCCAGATC ((((((...)))))) | -33.6 | 49.5
36 | GATCTGTCTGCAGATC ((((((....)))))) | -42.1 | 52.9
37 | GATCTGTGCTCAGATC ((((((....)))))) | -39 | 50.6
38 | GATCTGTGGCAGATC ((((((...)))))) | -30.3 | 49.1
39 | GATCTGTGGGCAGATC ((((((....)))))) | -49.7 | 54.3
40 | GATCTGTGTGCAGATC ((((((....)))))) | -46.9 | 56.4
41 | GATCTGTTGACAGATC ((((((....)))))) | -43.8 | 53.1
42 | GATCTGTTTGCAGATC ((((((....)))))) | -40.6 | 54.8
43 | GATCTTAAAAAGATC ((((((...)))))) | -27.5 | 42.7
44 | GATCTTAACCAAGATC ((((((....)))))) | -33.7 | 42.9
45 | GATCTTAATAAGATC ((((((...)))))) | -24.4 | 39.8
46 | GATCTTACACAAGATC ((((((....)))))) | -28.2 | 42.7
47 | GATCTTACCAAGATC ((((((...)))))) | -33 | 45.6
48 | GATCTTACGAAAGATC ((((((....)))))) | -26.4 | 39.4

Row | Sequence | folding enthalpy [1] [kcal/mol] | Tm [2] [°C]
49 | GATCTTACGGAAGATC ((((((....)))))) | -29.2 | 44.1
50 | GATCTTACTAAGATC ((((((...)))))) | -34.4 | 42.6
51 | GATCTTAGATAAGATC ((((((....)))))) | -42.7 | 41.8
52 | GATCTTAGCCAAGATC ((((((....)))))) | -32.2 | 43.1
53 | GATCTTAGGTAAGATC ((((((....)))))) | -30.1 | 42.6
54 | GATCTTAGTGAAGATC ((((((....)))))) | -27.1 | 43.1
55 | GATCTTATGCAAGATC ((((((....)))))) | -36.5 | 43
56 | GATCTTATGGAAGATC ((((((....)))))) | -29.2 | 40.5
57 | GATCTTATTTAAGATC ((((((....)))))) | -38.8 | 46.4
58 | GATCTTCAACAAGATC ((((((....)))))) | -25.1 | 38.3
59 | GATCTTCACAAAGATC ((((((....)))))) | -28.9 | 44.9
60 | GATCTTCAGGAAGATC ((((((....)))))) | -29 | 46.8
61 | GATCTTCCAAAGATC ((((((...)))))) | -27.4 | 43.2
62 | GATCTTCCCAAAGATC ((((((....)))))) | -32.6 | 45.5
63 | GATCTTCCCAAGATC ((((((...)))))) | -37.6 | 45.8
64 | GATCTTCCCCAAGATC ((((((....)))))) | -35.2 | 41.6
65 | GATCTTCCGAAGATC ((((((...)))))) | -31.9 | 43
66 | GATCTTCCTAAGATC ((((((...)))))) | -31.6 | 45.7
67 | GATCTTCGCTAAGATC ((((((....)))))) | -34.2 | 43
68 | GATCTTCTAAAAGATC ((((((....)))))) | -30.2 | 42
69 | GATCTTCTGGAAGATC ((((((....)))))) | -46.2 | 49.7
70 | GATCTTCTTAAGATC ((((((...)))))) | -30.1 | 44.3
71 | GATCTTGACGAAGATC ((((((....)))))) | -26.5 | 46.1
72 | GATCTTGAGAAGATC ((((((...)))))) | -19.9 | 39.6

Reference: the array DNA melting data of Ke et al. (doi:10.1101/2024.01.08.574731)
